According to ChEMBL document CHEMBL5724801, “EUbOPEN Chemogenomics Library - Multiplex” (2024):
Several values for one entry are separate records, joined by “and”; a condition that tells them apart may be missing. Identical values can stand only once.

System: HEK-293T
Experiment: Multiplex assay against HEK293T
Type: toxicity, cell-based
Conditions: human
Summary of the method: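 Four dyes were applied at seeding to live cells: Hoechst33342, BioTracker Green Microtubule Cytoskeleton Dye, MitoTracker Red and Annexin V Alexa Fluor 680. Imaging after compound addition used a CQ1 microscope at 37°C and 5% CO2. CellPathfinder machine-learning gating then sorted cells into Hoechst high-intensity objects or normal cells, normal cells into healthy, pyknosed or fragmented nuclei, and pyknosed cells into mitotic or apoptotic, with tubulin, mitochondrial-mass and membrane-permeability phenotypes given as per cents of healthy-nucleus cells.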

[1] = 12 h, 1 µM, compound concentration 1 uM
[2] = 12 h, 10 µM, compound concentration 10 uM
[3] = 24 h, 1 µM, compound concentration 1 uM
[4] = 24 h, 10 µM, compound concentration 10 uM
[5] = 48 h, 1 µM, compound concentration 1 uM
[6] = 48 h, 10 µM, compound concentration 10 uM

## Cc1cccc(NC(=O)CN2CCC(c3ccccn3)CC2)c1.Cl.Cl
[1]
  Population Apoptotic (%): 34% and 46%
  Population Fragmented Nuclei (%): 7% and 5%
  Population Healthy Nuclei (%): 76% and 82%
  Population Hoechst High Intensity Objects (%): 5% and 3%
  Population Membrane Permeable-Phenotype (%): 0%
  Population Mitochondria Different-Phenotype (%): 54%
  Population Mitotic Cells (%): 65% and 53%
  Population Normal (%): 94% and 96%
  Population Pyknosed Nuclei (%): 15% and 11%
  Population Tubulin-Different-Phenotype (%): 33% and 22%
  Total Cell Count: 348 and 277
[2]
  Population Apoptotic (%): 61% and 43%
  Population Fragmented Nuclei (%): 6% and 10%
  Population Healthy Nuclei (%): 71% and 70%
  Population Hoechst High Intensity Objects (%): 9% and 14%
  Population Membrane Permeable-Phenotype (%): 0%
  Population Mitochondria Different-Phenotype (%): 63% and 79%
  Population Mitotic Cells (%): 38% and 56%
  Population Normal (%): 90% and 85%
  Population Pyknosed Nuclei (%): 21% and 18%
  Population Tubulin-Different-Phenotype (%): 50% and 35%
  Total Cell Count: 291 and 273
[3]
  Population Apoptotic (%): 32% and 45%
  Population Fragmented Nuclei (%): 8% and 10%
  Population Healthy Nuclei (%): 81% and 79%
  Population Hoechst High Intensity Objects (%): 3% and 4%
  Population Membrane Permeable-Phenotype (%): 0%
  Population Mitochondria Different-Phenotype (%): 30% and 44%
  Population Mitotic Cells (%): 67% and 54%
  Population Normal (%): 96% and 95%
  Population Pyknosed Nuclei (%): 9% and 10%
  Population Tubulin-Different-Phenotype (%): 22% and 18%
  Total Cell Count: 451 and 339
[4]
  Population Apoptotic (%): 59% and 50%
  Population Fragmented Nuclei (%): 8% and 11%
  Population Healthy Nuclei (%): 74% and 75%
  Population Hoechst High Intensity Objects (%): 7%
  Population Membrane Permeable-Phenotype (%): 0%
  Population Mitochondria Different-Phenotype (%): 60% and 64%
  Population Mitotic Cells (%): 40% and 50%
  Population Normal (%): 92%
  Population Pyknosed Nuclei (%): 17% and 13%
  Population Tubulin-Different-Phenotype (%): 38% and 26%
  Total Cell Count: 350 and 348
[5]
  Population Apoptotic (%): 30% and 46%
  Population Fragmented Nuclei (%): 13% and 8%
  Population Healthy Nuclei (%): 76% and 83%
  Population Hoechst High Intensity Objects (%): 2% and 4%
  Population Membrane Permeable-Phenotype (%): 0%
  Population Mitochondria Different-Phenotype (%): 25% and 24%
  Population Mitotic Cells (%): 69% and 53%
  Population Normal (%): 97% and 95%
  Population Pyknosed Nuclei (%): 9% and 8%
  Population Tubulin-Different-Phenotype (%): 21% and 13%
  Total Cell Count: 688 and 524
[6]
  Population Apoptotic (%): 46% and 48%
  Population Fragmented Nuclei (%): 13% and 16%
  Population Healthy Nuclei (%): 75% and 76%
  Population Hoechst High Intensity Objects (%): 4% and 2%
  Population Membrane Permeable-Phenotype (%): 0%
  Population Mitochondria Different-Phenotype (%): 45% and 37%
  Population Mitotic Cells (%): 53% and 51%
  Population Normal (%): 95% and 97%
  Population Pyknosed Nuclei (%): 10% and 7%
  Population Tubulin-Different-Phenotype (%): 26% and 20%
  Total Cell Count: 515 and 544

## Cc1ccc(-c2c(C(=O)CF)n(CCCO)c3ncnc(N)c23)cc1
[1]
  Population Apoptotic (%): 10.53% and 14.63%
  Population Fragmented Nuclei (%): 2.38% and 4.08%
  Population Hoechst High Intensity Objects (%): 0%
  Population Membrane Permeable-Phenotype (%): 0% and 5.56%
  Population Mitotic Cells (%): 89.47% and 85.37%
  Population Normal (%): 100%
  Population Pyknosed Nuclei (%): 38.78% and 83.67%
  Total Cell Count: 294 and 147
[2]
  Population Apoptotic (%): 9.68% and 15.93%
  Population Fragmented Nuclei (%): 5.7% and 4.44%
  Population Hoechst High Intensity Objects (%): 0.33% and 0%
  Population Membrane Permeable-Phenotype (%): 1.91% and 0%
  Population Mitochondria Different-Phenotype (%): 38.22% and 25%
  Population Mitotic Cells (%): 90.32% and 84.07%
  Population Normal (%): 99.67% and 100%
  Population Pyknosed Nuclei (%): 41.61% and 83.7%
  Population Tubulin-Different-Phenotype (%): 17.83% and 37.5%
  Total Cell Count: 299 and 135
[3]
  Population Apoptotic (%): 6.73% and 15.13%
  Population Fragmented Nuclei (%): 3.4% and 2.5%
  Population Hoechst High Intensity Objects (%): 0%
  Population Membrane Permeable-Phenotype (%): 2.86% and 0%
  Population Mitochondria Different-Phenotype (%): 14.57% and 8.11%
  Population Mitotic Cells (%): 93.27% and 84.87%
  Population Normal (%): 100%
  Population Tubulin-Different-Phenotype (%): 10.86% and 5.41%
  Total Cell Count: 470 and 160
[4]
  Population Apoptotic (%): 19.61% and 24.07%
  Population Fragmented Nuclei (%): 2.25% and 2.94%
  Population Healthy Nuclei (%): 74.77% and 33.53%
  Population Hoechst High Intensity Objects (%): 0%
  Population Membrane Permeable-Phenotype (%): 0.9% and 0%
  Population Mitotic Cells (%): 80.39% and 75.93%
  Population Normal (%): 100%
  Population Pyknosed Nuclei (%): 22.97% and 63.53%
  Population Tubulin-Different-Phenotype (%): 24.4% and 8.77%
  Total Cell Count: 444 and 170
[5]
  Population Fragmented Nuclei (%): 1.92% and 2.58%
  Population Healthy Nuclei (%): 88.16% and 57.22%
  Population Hoechst High Intensity Objects (%): 0%
  Population Membrane Permeable-Phenotype (%): 5.14% and 2.7%
  Population Mitochondria Different-Phenotype (%): 13.34% and 21.62%
  Population Mitotic Cells (%): 97.67% and 83.33%
  Population Normal (%): 100%
[6]
  Population Apoptotic (%): 7.29% and 16.44%
  Population Fragmented Nuclei (%): 3.41% and 2.51%
  Population Healthy Nuclei (%): 87.23% and 60.8%
  Population Hoechst High Intensity Objects (%): 0%
  Population Membrane Permeable-Phenotype (%): 3.58% and 0.83%
  Population Mitochondria Different-Phenotype (%): 25.47% and 33.88%
  Population Mitotic Cells (%): 92.71% and 83.56%
  Population Normal (%): 100%

## NC1=NC(=O)/C(=C2\CCNC(=O)c3[nH]c4ccccc4c32)N1
[1]
  Population Apoptotic (%): 13.33% and 11.21%
  Population Fragmented Nuclei (%): 2.11% and 2.19%
  Population Hoechst High Intensity Objects (%): 0.52% and 0%
  Population Membrane Permeable-Phenotype (%): 0.85% and 3.7%
  Population Mitotic Cells (%): 86.67% and 88.79%
  Population Normal (%): 99.48% and 100%
  Population Pyknosed Nuclei (%): 35.62% and 78.1%
  Total Cell Count: 381 and 137
[2]
  Population Apoptotic (%): 8.93% and 12.5%
  Population Fragmented Nuclei (%): 2.8% and 2.1%
  Population Hoechst High Intensity Objects (%): 0%
  Population Membrane Permeable-Phenotype (%): 1% and 0%
  Population Mitochondria Different-Phenotype (%): 33.83% and 15%
  Population Mitotic Cells (%): 91.07% and 87.5%
  Population Normal (%): 100%
  Population Pyknosed Nuclei (%): 34.78% and 83.92%
  Total Cell Count: 322 and 143
[3]
  Population Apoptotic (%): 12% and 13.98%
  Population Fragmented Nuclei (%): 1.99% and 1.92%
  Population Healthy Nuclei (%): 77.28% and 38.46%
  Population Hoechst High Intensity Objects (%): 0%
  Population Membrane Permeable-Phenotype (%): 0.86% and 3.33%
  Population Mitochondria Different-Phenotype (%): 12.45% and 11.67%
  Population Mitotic Cells (%): 88% and 86.02%
  Population Normal (%): 100%
  Population Pyknosed Nuclei (%): 20.73% and 59.62%
  Population Tubulin-Different-Phenotype (%): 11.37% and 1.67%
[4]
  Population Apoptotic (%): 14.91% and 16%
  Population Fragmented Nuclei (%): 1.32% and 5.13%
  Population Healthy Nuclei (%): 73.68% and 30.77%
  Population Hoechst High Intensity Objects (%): 0%
  Population Membrane Permeable-Phenotype (%): 0.89% and 6.25%
  Population Mitochondria Different-Phenotype (%): 13.69% and 18.75%
  Population Mitotic Cells (%): 85.09% and 84%
  Population Normal (%): 100%
  Population Pyknosed Nuclei (%): 25% and 64.1%
  Population Tubulin-Different-Phenotype (%): 10.42% and 4.17%
  Total Cell Count: 456 and 156
[5]
  Population Apoptotic (%): 9.77% and 15.52%
  Population Fragmented Nuclei (%): 3.77% and 1.5%
  Population Healthy Nuclei (%): 86.2% and 69.5%
  Population Hoechst High Intensity Objects (%): 0.08% and 0%
  Population Membrane Permeable-Phenotype (%): 3.85% and 3.6%
  Population Mitochondria Different-Phenotype (%): 10.94% and 10.79%
  Population Mitotic Cells (%): 90.23% and 84.48%
  Population Normal (%): 99.92% and 100%
  Population Pyknosed Nuclei (%): 10.03% and 29%
[6]
  Population Apoptotic (%): 6.19% and 12.05%
  Population Fragmented Nuclei (%): 2.47% and 2.35%
  Population Healthy Nuclei (%): 85.57% and 58.69%
  Population Hoechst High Intensity Objects (%): 0.25% and 0.93%
  Population Membrane Permeable-Phenotype (%): 2.16% and 0.8%
  Population Mitochondria Different-Phenotype (%): 22.48% and 16.8%
  Population Mitotic Cells (%): 93.81% and 87.95%
  Population Normal (%): 99.75% and 99.07%

## CCCCC1=NC2(CCCC2)C(=O)N1Cc1ccc(-c2ccccc2-c2nnn[nH]2)cc1 [IRBESARTAN]
[1]
  Population Apoptotic (%): 24% and 28%
  Population Fragmented Nuclei (%): 9% and 8%
  Population Healthy Nuclei (%): 79% and 78%
  Population Hoechst High Intensity Objects (%): 9% and 4%
  Population Membrane Permeable-Phenotype (%): 0%
  Population Mitochondria Different-Phenotype (%): 34% and 63%
  Population Mitotic Cells (%): 75% and 71%
  Population Normal (%): 91% and 95%
  Population Pyknosed Nuclei (%): 10% and 12%
  Population Tubulin-Different-Phenotype (%): 17% and 20%
  Total Cell Count: 500 and 353
[2]
  Population Apoptotic (%): 50% and 56%
  Population Fragmented Nuclei (%): 7% and 6%
  Population Healthy Nuclei (%): 70% and 78%
  Population Hoechst High Intensity Objects (%): 5% and 13%
  Population Membrane Permeable-Phenotype (%): 2% and 0%
  Population Mitochondria Different-Phenotype (%): 46% and 66%
  Population Mitotic Cells (%): 50% and 43%
  Population Normal (%): 94% and 86%
  Population Pyknosed Nuclei (%): 22% and 15%
  Population Tubulin-Different-Phenotype (%): 50% and 33%
  Total Cell Count: 219 and 351
[3]
  Population Apoptotic (%): 31% and 34%
  Population Fragmented Nuclei (%): 9%
  Population Healthy Nuclei (%): 79% and 80%
  Population Hoechst High Intensity Objects (%): 4% and 7%
  Population Membrane Permeable-Phenotype (%): 0%
  Population Mitochondria Different-Phenotype (%): 24% and 45%
  Population Mitotic Cells (%): 68% and 65%
  Population Normal (%): 95% and 92%
  Population Pyknosed Nuclei (%): 10% and 9%
  Population Tubulin-Different-Phenotype (%): 15% and 14%
  Total Cell Count: 625 and 456
[4]
  Population Apoptotic (%): 27% and 41%
  Population Fragmented Nuclei (%): 6% and 11%
  Population Healthy Nuclei (%): 77%
  Population Hoechst High Intensity Objects (%): 3% and 10%
  Population Membrane Permeable-Phenotype (%): 1% and 0%
  Population Mitochondria Different-Phenotype (%): 37% and 49%
  Population Mitotic Cells (%): 72% and 58%
  Population Normal (%): 96% and 89%
  Population Pyknosed Nuclei (%): 15% and 11%
  Population Tubulin-Different-Phenotype (%): 32% and 22%
  Total Cell Count: 287 and 434
[5]
  Population Apoptotic (%): 29% and 23%
  Population Fragmented Nuclei (%): 11% and 9%
  Population Healthy Nuclei (%): 81% and 84%
  Population Hoechst High Intensity Objects (%): 3% and 2%
  Population Membrane Permeable-Phenotype (%): 0% and 1%
  Population Mitochondria Different-Phenotype (%): 21% and 19%
  Population Mitotic Cells (%): 70% and 76%
  Population Normal (%): 96% and 97%
  Population Pyknosed Nuclei (%): 7% and 6%
  Population Tubulin-Different-Phenotype (%): 15% and 8%
  Total Cell Count: 958 and 705
[6]
  Population Apoptotic (%): 25% and 46%
  Population Fragmented Nuclei (%): 15% and 12%
  Population Healthy Nuclei (%): 75% and 80%
  Population Hoechst High Intensity Objects (%): 1% and 3%
  Population Membrane Permeable-Phenotype (%): 0%
  Population Mitochondria Different-Phenotype (%): 21% and 26%
  Population Mitotic Cells (%): 75% and 53%
  Population Normal (%): 98% and 96%
  Population Pyknosed Nuclei (%): 9% and 6%
  Population Tubulin-Different-Phenotype (%): 15%
  Total Cell Count: 473 and 684
